Results as given in ChEMBL document CHEMBL1139309, “Novel fluorinated pseudopeptides as proteasome inhibitors” (Bioorg Med Chem Lett, 2009).
The source made the active and inactive calls. The rule behind the calls is not given here.

Experiments:
[1] = (§1) Inhibition of trypsin-like activity of rabbit 20S proteasome; set-up: species or system Oryctolagus cuniculus
How it was run: (§2)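 Trypsin-like activity of rabbit 20S proteasome was followed by Boc-LRR-AMC hydrolysis over 45 min at 37 °C, with and without compound (0.1–200 µM). Buffer was pH 7.5 20 mM Tris, 1 mM DTT and 10% glycerol, with no SDS. Values are IC50 or % inhibition at 100 µM, as means of three experiments.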

[2] = target: Cathepsin B (Homo sapiens) (UniProt P07858); assay: Inhibition of CTSB
How it was run: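 Cathepsin B was assayed at 37 °C using Z-RR-AMC substrate in 352 mM KH2PO4 (pH 6), 48 mM NaHPO4, 1 mM EDTA and 1 mM DTT.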

[3] = species on record: Oryctolagus cuniculus; assay: (§3) Inhibition of post-acid activity of rabbit 20S proteasome
How it was run: (§4)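 Rabbit 20S proteasome was run at 37 °C, pH 7.5, for 45 min, with and without compound (0.1–200 µM). Fluorogenic substrates were Suc-LLVY-AMC for chymotrypsin-like activity and Z-LLE-βNA for post-acid activity. Buffer was 20 mM Tris, 1 mM DTT, 10% glycerol and 0.02% (w/v) SDS. IC50 or % inhibition at 100 µM is the mean of three experiments.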

[4] = target: T1, Calpain-1 catalytic subunit (Homo sapiens) (UniProt P07384); assay: Inhibition of calpain 1
T1 sequence (whole entry): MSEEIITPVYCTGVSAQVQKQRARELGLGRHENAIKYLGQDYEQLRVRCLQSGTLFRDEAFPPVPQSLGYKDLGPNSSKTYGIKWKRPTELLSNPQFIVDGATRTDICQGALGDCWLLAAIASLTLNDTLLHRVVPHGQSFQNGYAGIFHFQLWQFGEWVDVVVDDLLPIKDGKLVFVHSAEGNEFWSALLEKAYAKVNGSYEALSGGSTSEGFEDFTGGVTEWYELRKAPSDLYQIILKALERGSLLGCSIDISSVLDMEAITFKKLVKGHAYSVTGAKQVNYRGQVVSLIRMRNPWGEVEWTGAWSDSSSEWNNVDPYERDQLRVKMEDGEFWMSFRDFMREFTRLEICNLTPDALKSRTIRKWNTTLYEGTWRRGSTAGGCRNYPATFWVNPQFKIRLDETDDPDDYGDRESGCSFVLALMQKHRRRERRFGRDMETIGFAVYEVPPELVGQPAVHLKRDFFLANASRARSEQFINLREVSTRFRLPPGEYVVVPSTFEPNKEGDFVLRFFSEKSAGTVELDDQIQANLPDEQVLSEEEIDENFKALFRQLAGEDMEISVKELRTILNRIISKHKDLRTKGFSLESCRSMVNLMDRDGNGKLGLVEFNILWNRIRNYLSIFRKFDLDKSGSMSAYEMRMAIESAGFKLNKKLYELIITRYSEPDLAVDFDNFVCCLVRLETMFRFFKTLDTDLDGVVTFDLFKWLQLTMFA
How it was run: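 Purified calpain I was assayed at 37 °C with Suc-LLVY-AMC substrate in 50 mM Tris–HCl (pH 7.2), 10 mM DTT and 2 mM CaCl2.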

[5] = (§5) Inhibition of chymotrypsin-like activity of rabbit 20S proteasome; set-up: species or system Oryctolagus cuniculus; how it was run: as §4
[6] = as §3; set-up: species or system Oryctolagus cuniculus; how it was run: as §4
[7] = species on record: Oryctolagus cuniculus; assay: as §1; how it was run: as §2
[8] = species on record: Oryctolagus cuniculus; assay: as §5; how it was run: as §4
[9] = test system: HeLa; assay: Inhibition of chymotrypsin-like activity of 20S proteasome in human HeLa cells at 50 uM after 1.5 hrs by chemiluminescent assay
[10] = species on record: Oryctolagus cuniculus; assay: Inhibition of trypsin-like activity of rabbit 20S proteasome at 100 uM; how it was run: as §2

COC(=O)[C@H](Cc1ccccc1)NC(=O)CC(NNC(=O)[C@@H](N)CCCCNC(=O)OCc1ccccc1)C(F)(F)F (mixture of isomers)
IC50 [1]: 4.4 µM
Activity [2]: inactive
Activity [3]: inactive
Activity [4]: inactive
IC50 [5]: 5.9 µM

COC(=O)[C@H](Cc1ccccc1)NC(=O)CC(NNC(=O)[C@H](Cc1ccc(OC)c(OC)c1)NC(=O)Cc1cccc(Oc2ccccc2)c1)C(F)(F)F (mixture of isomers)
IC50 [6]: 72 µM
IC50 [5]: 85 µM

COC(=O)[C@H](Cc1ccccc1)NC(=O)CC(NNC(=O)Cc1cccc(Oc2ccccc2)c1)C(F)(F)F (mixture of isomers)
Activity [7]: inactive
Activity [3]: inactive

COC(=O)[C@H](Cc1ccccc1)NC(=O)CC(NNC(=O)[C@H](CCCCNC(=O)OCc1ccccc1)NC(=O)OC(C)(C)C)C(F)(F)F (mixture of isomers)
Activity [3]: inactive
Activity [8]: inactive

COC(=O)[C@H](Cc1ccccc1)NC(=O)CC(NNC(=O)[C@H](CCCCN)NC(=O)Cc1cccc(Oc2ccccc2)c1)C(F)(F)F (mixture of isomers)
IC50 [1]: 8.4 µM
Activity [2]: inactive
inhibition [9]: 20%
IC50 [6]: 2.7 µM
Activity [4]: inactive
IC50 [5]: 1.6 µM

COC(=O)[C@H](Cc1ccccc1)NC(=O)CC(NNC(=O)[C@H](CCCCN)NC(=O)OC(C)(C)C)C(F)(F)F (mixture of isomers)
Activity [2]: inactive
IC50 [6]: 6 µM
inhibition [10]: 30%
Activity [4]: inactive
IC50 [5]: 32 µM

COC(=O)[C@H](Cc1ccccc1)NC(=O)CC(NNC(=O)[C@H](CCCCNC(=O)OCc1ccccc1)NC(=O)Cc1cccc(Oc2ccccc2)c1)C(F)(F)F (mixture of isomers)
Activity [7]: inactive
IC50 [6]: 200 µM
Activity [8]: inactive
